In PMC3352694 (International Journal of Nanomedicine, 2012):

Columns and labels:
Caco-2 cell monolayers [1] = test: Uptake of Lac-NCTD and its nanoparticles into Caco-2 cell monolayers; format: in vitro ADME, human
Method in brief: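 Monolayers grown 15 days from 1 × 10⁵ cells/cm² in plates, washed, preincubated 15 min at 37°C in HBSS pH 7.4, then exposed to drug or nanoparticle solution. After uptake (15 min, chosen within the linear range), cells were washed thrice with cold HBSS, scraped, homogenized and ultracentrifuged. Supernatant was assayed by reversed-phase HPLC, normalized to Bradford protein and given as mg/g protein, three determinations.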

Caco-2 cell monolayers [2] = test: Bidirectional transepithelial transport across Caco-2 cell monolayers; format: in vitro ADME, human
Method in brief: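 Caco-2 cells (passage 30–50) seeded at 1 × 10⁵ cells/cm² on 1.1 cm² polycarbonate inserts (1 μm pores), used day 21 when TEER reached 700 Ω·cm² and phenol red permeability <0.5%/h. HBSS pH 7.4 preincubation 15 min, 37°C; drug or nanoparticles dosed apically or basolaterally; receiver sampled at 5–60 min with replacement; reversed-phase HPLC. Papp = dQ/dt/(A·C0); PDR from BL→AP and AP→BL; n = 3.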

[3] = cited from earlier work

Lactosyl-norcantharidin [Lac-NCTD]
Effect of concentration on uptake (Caco-2 cell monolayers [1]; 100 μg/mL to 400 μg/mL): Concentration dependence or saturation was observed
Uptake amount (Caco-2 cell monolayers [1]; 250 μg/mL, 4°C): 1.35 ± 0.13 mg/g protein
Time course of uptake (Caco-2 cell monolayers [1]; 250 μg/mL, 37°C): linear in relation to time, from 0 minutes to 30 minutes
Uptake amount (Caco-2 cell monolayers [1]; 250 μg/mL, pH 6.0): 0.82 ± 0.23 mg/g protein
Effect of P-gp inhibitor CyA on uptake (Caco-2 cell monolayers [1]; CyA 20 μmol/L): facilitate the uptake procedure
Effect of MRP2 inhibitor MK-571 on uptake (Caco-2 cell monolayers [1]; MK-571 50 μmol/L): facilitate the uptake procedure
Change of Papp apical to basolateral with CyA (Caco-2 cell monolayers [2]; 250 μg/mL, CyA 20 μmol/L): increased
Change of Papp basolateral to apical with CyA (Caco-2 cell monolayers [2]; 250 μg/mL, CyA 20 μmol/L): decreased
Change of Papp apical to basolateral with MK-571 (Caco-2 cell monolayers [2]; 250 μg/mL, MK-571 50 μmol/L): significantly increased
Change of Papp basolateral to apical with MK-571 (Caco-2 cell monolayers [2]; 250 μg/mL, MK-571 50 μmol/L): lightly decreased
Change of Papp with bypass transport enhancer SDCh (Caco-2 cell monolayers [2]; 250 μg/mL, SDCh 100 mmol/L, versus control): significantly increased
Change of Papp with endocytosis inhibitor oxophenylarsine (Caco-2 cell monolayers [2]; 250 μg/mL, oxophenylarsine 25 mmol/L, versus control): no statistical difference
Increase of Papp apical to basolateral with CyA (Caco-2 cell monolayers [2]; CyA 20 μmol/L added to the apical side): 1.41 times
Increase of Papp apical to basolateral with MK-571 (Caco-2 cell monolayers [2]; MK-571 50 μmol/L added to the apical side): 2.29 times
Therapy efficiency compared with NCTD [3]: significantly higher therapy efficiency
Toxicity compared with NCTD [3]: lower toxicity
